Measurements gathered from unrelated publications.
Medium: plasma

Cc1cc2sc(N)nc2c2cccnc12
AUC(0-inf) (female BALB/c mouse; intraperitoneal; 30 mg/kg; single dose): 45600 ng·h/mL

C=CS(=O)(=O)c1ccc(Nc2nc(OCC3CCCCC3)c3nc[nH]c3n2)cc1
AUC(0-t) (male BALB/c mouse; intravenous; 20 mg/kg; single dose): 124 ng·h/mL

CN1CCN(C(=O)[C@H](CCCN[C@@H]2C[C@H]2c2ccc(F)cc2)NC(=O)c2ccc(-n3ccnn3)cc2)CC1
AUC(0-t) (CD-1 mouse; intravenous; 3 mg/kg): 2.52 µM·h

Cc1c(C(=O)O)ccc2c3n(nc12)[C@@H]1[C@H](C3)N(CC2CC2)[C@@]2(C(=O)Nc3cc(Cl)ccc32)[C@H]1c1cccc(Cl)c1F
AUC(0-inf) (female mouse; oral; 5 mg/kg): 125 µM·h

CCOc1ccc(N(C)S(=O)(=O)c2cc(Cl)sc2C(=O)Nc2cc(Cl)cc(C(=O)O)c2)cc1OC
AUC(0-t) (male C57BL/6 mouse; intraperitoneal; 10 mg/kg): 5810 ng·h/mL

COc1cc2c(NC3CCN(CCCC(=O)NCCCCCCCCCCCC(=O)N[C@H](C(=O)N4C[C@H](O)C[C@H]4C(=O)NCc4ccc(-c5scnc5C)cc4)C(C)(C)C)CC3)nc(N3CCC(F)(F)CC3)nc2cc1OCCCN1CCCC1
AUC(0-t) (male C57BL/6 mouse; intraperitoneal; 50 mg/kg; single dose): 61 µM·h

CN(C(=O)c1ccn2ncc(-c3ccc(C(N)=O)cc3)c2c1)c1ccc(C#N)cn1
AUC (female C57BL/6 mouse; intravenous; 1 mg/kg): 2.68 µM·h

Nc1ncn([C@H]2C[C@H](O)[C@@H](CO)O2)c(=O)n1
AUC(0-inf) (female C57BL/6 mouse; oral; 0.4 mg/kg): 71 ng·h/mL

CCN1CCN(Cc2ccc(NC(=O)c3ccc(C)c(NC(=O)c4cncc(-c5cccs5)c4)c3)cc2C(F)(F)F)CC1
AUC(0-t) (mouse; intraperitoneal; 20 mg/kg; single dose): 1990 ng·h/mL

CC(=O)O[C@@]12CO[C@@H]1C[C@H](O)[C@@]1(C)C(=O)[C@H](O)C3=C(C)[C@@H](OC(=O)[C@H](O)[C@@H](NC(=O)OC(C)(C)C)c4ccccc4)C[C@@](O)([C@@H](OC(=O)c4ccccc4)[C@H]21)C3(C)C
AUC(0-t) (male Kunming mouse; oral; 20 mg/kg): 14.7 ng·h/mL

CCOC(=O)CN(C(=O)c1ccn2ncc(-c3ccc(C(=O)NC)cc3)c2c1)c1ccc(Cl)cc1
AUC (female C57BL/6 mouse; oral; 10 mg/kg): 1.18 µM·h
